One assay relates to ZR-75-1. Nature of the assay: Growth inhibition of human ZR-75-1 cells after 48 hrs by SRB assay. In kind it is functional. As to conditions: ZR-75-1, 48 h. An outline of the steps: (§1)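 SRB assay with 48 h continuous exposure. Cells were grown in RPMI 1640 with 10% FBS and 2 mM L-glutamine and preincubated 24 h at 37 °C, 5% CO2. Compounds were tested at four concentrations (0.1, 1, 10, 100) in triplicate wells. Cells were fixed with cold TCA (10% final) for 60 min at 4 °C, stained 20 min with 0.4% SRB in 1% acetic acid, and the dye eluted with 10 mM Tris. A540 was read against a 690 nm reference. Percent growth is relative to control wells on each plate.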
Background: Sulforhodamine B stains cellular protein and so reports cell mass.

For the next assay, the system named is A2780. Description: Growth inhibition of human A2780 cells after 48 hrs by SRB assay. It is filed as functional. As to conditions: A2780, 48 h. An outline of the steps: (§2)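 Cells grown in RPMI 1640 with 10% FBS and 2 mM L-glutamine, plated at densities set by doubling time, pre-incubated 24 h at 37 °C/5% CO2. Drug tested at 0.1, 1, 10 and 100 µM in triplicate wells for 48 h continuous exposure. Cells fixed with cold TCA (final 10%) 60 min at 4 °C, stained with 0.4% SRB, dye eluted in 10 mM Tris. Absorbance read at 540 nm (690 nm reference); percent growth calculated relative to control wells.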

A further assay concerns SiHa. Description: Growth inhibition of human SiHa cells after 48 hrs by SRB assay. In kind it is functional. An outline of the steps:
as §1

The subject of another assay is PC-3. Description: Growth inhibition of human PC3 cells after 48 hrs by SRB assay. It is filed as functional. As to conditions: PC-3, 48 h. The method, boiled down:
as §2

Another assay relates to HOP-62. Description: Growth inhibition of human HOP62 cells after 48 hrs by SRB assay. In kind it is functional. As to conditions: HOP-62, 48 h. The method, boiled down: as §2
The next assay has as its system COLO 205. Description: Growth inhibition of human COLO205 cells after 48 hrs by SRB assay. It is filed as functional. Particulars: COLO 205, 48 h. The method, boiled down:
as §2

The nature of assay [1]: Growth inhibition of human DWD cells after 48 hrs by SRB assay. In kind it is functional. An outline of the steps: as §2
Another assay relates to MCF7. Description: Growth inhibition of human MCF7 cells after 48 hrs by SRB assay. It is filed as functional. Particulars: MCF7, 48 h. An outline of the steps:
as §2

A further assay has as its system A549. Nature of the assay: Growth inhibition of human A549 cells after 48 hrs by SRB assay. In kind it is functional. As to conditions: A549, 48 h. The method, boiled down: as §2
Assay [2] is described as follows: Growth inhibition of human Gurav cells after 48 hrs by SRB assay. In kind it is functional. An outline of the steps:
as §2

The next assay relates to Nucleic Acid. Description: Binding affinity to calf thymus DNA assessed as change in melting temperature at 20 uM at pH 7 incubated for 18 hrs at 37 degC by thermal denaturation assay. In kind it is nucleic-acid assay. As to conditions: Bos taurus. An outline of the steps: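 CT-DNA (100 µM in phosphate) with 20 µM ligand, 1:5 [PBD]/[DNA], in 10 mM sodium phosphate/1 mM Na2EDTA buffer pH 7.00. Ligand added from methanol solution; incubated at 37 °C for 0 or 18 h. A260 monitored while heating 1 °C/min over 40–90 °C. Tm taken from d(A260)/dT maxima; ΔTm = Tm(DNA+PBD) − Tm(DNA alone). Values are means of at least three determinations, corrected for methanol cosolvent.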

The subject of a further assay is KB. Nature of the assay: Growth inhibition of human KB cells after 48 hrs by SRB assay. In kind it is functional. An outline of the steps: as §2

Where only a bound is given, the exact number is not on record here.

Regarding `COc1cc2c(cc1OCCCOc1ccc(-n3c(/C=C/c4ccccc4)nc4ccccc4c3=O)cc1)N=C[C@@H]1CCCN1C2=O`, the 50% growth inhibitory concentration (GI50) in the assay with ZR-75-1 came to 160 nM; in the assay on A2780 it was 140 nM; with SiHa, 2000 nM; with PC-3, 160 nM; with HOP-62, 2150 nM; with COLO 205 it was 2120 nM. The GI50 in assay [1] was 140 nM; in the assay on MCF7, 2030 nM; in the assay on A549 it was 1880 nM; in assay [2], 1850 nM; with KB it was 1780 nM. Moreover, the ΔTm in the assay with Nucleic Acid turned out to be 2 °C.
As to `COc1cccc2c1C(=O)c1c(O)c3c(c(O)c1C2=O)C[C@@](O)(C(=O)CO)C[C@@H]3O[C@H]1C[C@H](N)[C@H](O)[C@H](C)O1` [DOXORUBICIN], the GI50 in the assay on A2780 stood at 160 nM; with SiHa, 170 nM; in the assay with HOP-62, 140 nM; in the assay with COLO 205, 140 nM; in assay [1] it was 100 nM; in the assay on MCF7, 170 nM. For the same compound, the GI50 (in [2]; in the assay on KB) was 170 nM throughout.
On to `COc1cc2c(cc1OCCCCCOc1ccc(-n3c(/C=C/c4ccccc4)nc4ccccc4c3=O)cc1)N=C[C@@H]1CCCN1C2=O`, for which the GI50 with ZR-75-1 turned out to be 150 nM; in the assay with A2780, 150 nM; in the assay with SiHa, 2080 nM; in the assay on PC-3, 1830 nM; in the assay on HOP-62 it was 2310 nM; in the assay on COLO 205, 2000 nM. For the same compound, the GI50 turned out to be 170 nM in assay [1]; 2500 nM in the assay with MCF7; 26200 nM in the assay with A549; 1820 nM in assay [2]; 2150 nM with KB. Besides, the ΔTm with Nucleic Acid is 2 °C.
In the case of `COc1ccc(-n2c(C)nc3ccc(OCCCCCOc4cc5c(cc4OC)C(=O)N4CCC[C@H]4C=N5)cc3c2=O)cc1`, the GI50 with ZR-75-1 came out at 150 nM; in the assay with A2780 it was 140 nM; with SiHa it was 180 nM; with PC-3, 170 nM; in the assay on HOP-62, 180 nM; with COLO 205, 140 nM. Moreover, the GI50 is 130 nM in [1]; less than 100 nM in the assay on MCF7; 140 nM with A549; less than 100 nM in assay [2]; 160 nM with KB. Moreover, the ΔTm with Nucleic Acid stood at 2.2 °C.
In the case of `COc1cc2c(cc1OCCCCCOc1ccc3nc(C)n(-c4ccc(I)cc4C)c(=O)c3c1)N=C[C@@H]1CCCN1C2=O`, the GI50 in the assay on ZR-75-1 worked out at 160 nM; in the assay with A2780, 140 nM; in the assay with SiHa, 170 nM; in the assay with PC-3 it was 160 nM; in the assay on HOP-62 it was 160 nM; with COLO 205, 160 nM. Further, the GI50 in assay [1] stood at 130 nM; in the assay with MCF7, 110 nM; in the assay on A549 it was 160 nM; in assay [2] it was 160 nM; in the assay with KB, 150 nM. The ΔTm with Nucleic Acid stood at 2.1 °C.
Consider `COc1cc2c(cc1OCCCCOc1ccc(-n3c(C)nc4ccccc4c3=O)cc1)N=C[C@@H]1CCCN1C2=O`, for which the GI50 in the assay with ZR-75-1 is 170 nM; with A2780, 1650 nM; in the assay on SiHa it was 1900 nM; with PC-3, 170 nM; in the assay with HOP-62, 1950 nM; with COLO 205, 1810 nM. The GI50 in assay [1] came to 1600 nM; with MCF7 it was 2300 nM; in the assay with A549 it was 1930 nM; in [2], 1950 nM; with KB, 1980 nM. In the assay with Nucleic Acid, the ΔTm is 2.1 °C.
Take `COc1cc2c(cc1O)N=C[C@@H]1CCCN1C2=O`: the GI50 in the assay on A2780 is 140 nM; in the assay on SiHa, 170 nM; with PC-3 it was 200 nM; with HOP-62, 150 nM; in the assay with COLO 205, 110 nM; in the assay with MCF7 it was 170 nM. For the same compound, the GI50 in the assay with A549 stood at 160 nM; in assay [2], 160 nM; in the assay with KB it was 170 nM. Besides, the ΔTm in the assay with Nucleic Acid was 0.7 °C.
Regarding `COc1cc2c(cc1OCCCOc1ccc(-n3c(C)nc4ccccc4c3=O)cc1)N=C[C@@H]1CCCN1C2=O`, the GI50 with ZR-75-1 stood at 150 nM; with A2780, 100 nM; with SiHa, 160 nM; with PC-3 it was 130 nM; in the assay with HOP-62, 160 nM; with COLO 205, 140 nM. Moreover, the GI50 in assay [1] was 110 nM; with MCF7, 1830 nM; in the assay on A549 it was 1480 nM; in [2], 130 nM; in the assay with KB, 150 nM. In the assay on Nucleic Acid, the ΔTm came to 2 °C.
Regarding `COc1cc2c(cc1OCCCCOc1ccc3nc(C)n(-c4ccc(I)cc4C)c(=O)c3c1)N=C[C@@H]1CCCN1C2=O`, the GI50 was determined as 160 nM in the assay with ZR-75-1; 150 nM in the assay on A2780; 180 nM in the assay on SiHa; 170 nM in the assay on PC-3; 170 nM in the assay with HOP-62; 170 nM in the assay with COLO 205. The GI50 in assay [1] was 150 nM; in the assay with MCF7, 120 nM; in the assay with A549, 170 nM; in assay [2], 170 nM; with KB, 150 nM. The ΔTm in the assay on Nucleic Acid stood at 2 °C.
With `COc1cc2c(cc1OCCCCCOc1ccc3nc(C)n(-c4ccc(F)cc4)c(=O)c3c1)N=C[C@@H]1CCCN1C2=O`, the concentration for 50% growth inhibition (GI50) in the assay on ZR-75-1 came out at 160 nM; in the assay on A2780 it was 140 nM; in the assay on SiHa, 190 nM; in the assay with PC-3, 170 nM; in the assay with HOP-62 it was 180 nM; in the assay on COLO 205, 150 nM. Also, the GI50 in assay [1] was 150 nM; in the assay on MCF7, 150 nM; in the assay on A549, 130 nM; in [2], 130 nM; with KB it was 150 nM. In addition, the ΔTm in the assay with Nucleic Acid came to 2.2 °C.
On to `COc1cc2c(cc1OCCCCOc1ccc(-n3c(/C=C/c4ccccc4)nc4ccccc4c3=O)cc1)N=C[C@@H]1CCCN1C2=O`, for which the GI50 is 160 nM in the assay on ZR-75-1; 160 nM in the assay with A2780; 2190 nM in the assay with SiHa; 1910 nM in the assay on PC-3; 2330 nM in the assay on HOP-62; 2230 nM with COLO 205. For the same compound, the GI50 worked out at 160 nM in [1], 2390 nM in the assay on A549, 1930 nM in assay [2] and 2070 nM in the assay on KB. In the assay with Nucleic Acid, the ΔTm was 2.3 °C.
With `COc1cc2c(cc1OCCCCOc1ccc3nc(C)n(-c4ccc(Cl)cc4Cl)c(=O)c3c1)N=C[C@@H]1CCCN1C2=O`, the GI50 was 170 nM in the assay on ZR-75-1; 150 nM in the assay on A2780; 180 nM in the assay with SiHa; 180 nM in the assay on PC-3; 180 nM in the assay with HOP-62; 170 nM in the assay with COLO 205. In addition, the concentration for 50% growth inhibition (GI50) amounted to 150 nM in assay [1]; 140 nM in the assay with MCF7; 180 nM in the assay with A549; 170 nM in assay [2]; 160 nM in the assay on KB. Also, the ΔTm in the assay on Nucleic Acid stood at 2.3 °C.

The GI50 is the concentration giving 50% growth inhibition. As usually defined, the ΔTm is the shift of the melting midpoint relative to a reference.

Source of the values: ChEMBL document CHEMBL1811823, “Quinazolinone linked pyrrolo[2,1-c][1,4]benzodiazepine (PBD) conjugates: Design, synthesis and biological evaluation as potential anticancer agents” (2010).
